Read-outs that look alike come from different tables or passages of the source.
Tests used:
[1] = target: T1, hA3AR-NanoBit-βarr2 (A3AR-LgBit with SmBit-βarr2) (Homo sapiens, UniProt P0DMS8); assay: NanoBit βarr2 recruitment, luminescence AUC; assay type: cell-based
human A3AR (hA3AR) [2] = target: T2, human A3AR (hA3AR) (Homo sapiens, UniProt P0DMS8); assay: […]I-AB-MECA competition, CHO membranes; assay type: binding
T2 sequence (P0DMS8 1-318): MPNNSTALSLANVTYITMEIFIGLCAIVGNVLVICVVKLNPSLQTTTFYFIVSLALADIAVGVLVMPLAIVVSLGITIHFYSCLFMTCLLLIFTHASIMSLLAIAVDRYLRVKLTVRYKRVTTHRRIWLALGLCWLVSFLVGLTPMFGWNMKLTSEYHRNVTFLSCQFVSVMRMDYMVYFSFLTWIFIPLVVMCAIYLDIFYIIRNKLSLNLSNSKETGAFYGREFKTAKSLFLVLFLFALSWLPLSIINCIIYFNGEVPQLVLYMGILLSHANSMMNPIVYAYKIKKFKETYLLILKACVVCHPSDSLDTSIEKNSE

[3] = target: T1, hA3AR-NanoBit-βarr2 (A3AR-LgBit with SmBit-βarr2); assay: cell-based; conditions: HEK-293T, read-out: Stable A3AR NanoBit® HEK293T cell line^A / Emax (%)
human A3AR (hA3AR) [4] = target: T2, human A3AR (hA3AR); assay: cell-based; conditions: CHO, read-out: Stable A3AR CHO cell line^B / Emax (%)
human A3AR (hA3AR) [5] = target: T2, human A3AR (hA3AR); assay: inhibition of forskolin-stimulated cAMP, CHO cells; assay type: cell-based; conditions: agonism; 10 µM forskolin, 10 µM rolipram, adenosine deaminase
[6] = target: T1, hA3AR-NanoBit-βarr2 (A3AR-LgBit with SmBit-βarr2); assay: cell-based; conditions: HEK-293T, read-out: Stable A3AR NanoBit® HEK293T cell line^A / Emax (%); remark: listed apart in the source
human A3AR (hA3AR) [7] = target: T2, human A3AR (hA3AR); assay: inhibition of forskolin-stimulated cAMP, CHO cells; assay type: cell-based
[8] = target: T1, hA3AR-NanoBit-βarr2 (A3AR-LgBit with SmBit-βarr2); assay: NanoBit βarr2 recruitment, luminescence AUC; assay type: cell-based; conditions: agonism; stable HEK293T cells, room temperature, Opti-MEM I
Method in brief: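 Stable HEK293T line retrovirally co-transduced with A3AR-LgBit and SmBit-βarr2, FACS-sorted on co-expressed EGFP/dNGFR. Cells on PDL-coated plates at 5×10^4/well overnight (37°C, 5% CO2), washed twice, detection reagent added, luminescence equilibrated. Agonist added at final 100 pM–25 µM (≤0.5% DMSO), luminescence followed ≥90 min. DMSO solvent blank (0.001–0.5%) in each run.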

T1 sequence (P32121 whole entry partner, one chain of several): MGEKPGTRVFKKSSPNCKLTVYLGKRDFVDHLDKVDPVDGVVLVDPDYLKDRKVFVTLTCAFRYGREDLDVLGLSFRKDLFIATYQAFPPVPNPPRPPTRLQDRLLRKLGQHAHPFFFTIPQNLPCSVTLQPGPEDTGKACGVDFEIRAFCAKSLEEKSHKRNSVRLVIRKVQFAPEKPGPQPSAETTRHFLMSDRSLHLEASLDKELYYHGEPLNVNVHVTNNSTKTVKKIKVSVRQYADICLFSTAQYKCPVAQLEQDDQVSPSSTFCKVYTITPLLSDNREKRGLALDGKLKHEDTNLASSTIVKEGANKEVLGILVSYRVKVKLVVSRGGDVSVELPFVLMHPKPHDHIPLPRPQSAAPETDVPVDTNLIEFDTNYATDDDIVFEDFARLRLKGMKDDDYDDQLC

Structure (SMILES) | EC50 [1] | Emax [3] | Emax (human A3AR (hA3AR) [4]) | Emax [6] | also measured
OC[C@H]1O[C@@H](n2cnc3c(NC4CCCC4)nc(Cl)nc32)[C@H](O)[C@@H]1O [CCPA] |  | 33.5 ± 2.7% | 0% |  | LogEC50 (NA, not significantly active at 10 μM) (human A3AR (hA3AR) [5]): > 10 µM
CCNC(=O)[C@H]1O[C@@H](n2cnc3c(N)nc(NCCc4ccc(CCC(=O)O)cc4)nc32)[C@H](O)[C@@H]1O [CGS21680] |  | 99 ± 5.5% | 98 ± 5% |  | 
OC[C@H]1O[C@@H](n2cnc3c(NC4CCCC4)cc(Cl)nc32)[C@H](O)[C@@H]1O [DCCA] | 1480 nM |  |  | 5.8 ± 0.2% | Ki (human A3AR (hA3AR) [2]): 244 ± 37 nM
CNC(=O)[C@H]1O[C@@H](n2cnc3c(NCc4cccc(I)c4)ncnc32)[C@H](O)[C@@H]1O [IB-MECA] |  | 78.4 ± 2.5% |  |  | 
Nc1nc(Cl)nc2c1ncn2[C@H]1[C@H](O)[C@H](O)[C@]2(CO)C[C@H]12 [MRS1873] |  | 13 ± 1.6% | 41 ± 5% |  | 
O[C@@H]1[C@H](O)[C@@H]2C[C@@H]2[C@H]1n1cnc2c(NCc3cccc(I)c3)nc(Cl)nc21 [MRS5127] | 24.5 nM | 5.2 ± 0.4% |  |  | EC50 (human A3AR (hA3AR) [7]): 12.6 nM
CNC(=O)[C@@]12C[C@@H]1[C@@H](n1cnc3c(NC)nc(C#Cc4ccccc4Cl)nc31)[C@H](O)[C@@H]2O [MRS5663] | 5.62 nM |  |  | 102 ± 3.6% | 
CNC(=O)[C@@]12C[C@@H]1[C@@H](n1cnc3c(NC)nc(C#Cc4cccs4)nc31)[C@H](O)[C@@H]2O [MRS5917] |  | 91.6 ± 3.4% | 97.3 ± 2.9% |  | 
CNC(=O)[C@@]12C[C@@H]1[C@@H](n1cnc3c(NC)nc(C#Cc4ccccc4OC)nc31)[C@H](O)[C@@H]2O [MRS5967] | 4.68 nM |  |  | 92.5 ± 2.4% | 
CNC(=O)[C@@]12C[C@@H]1[C@@H](n1cnc3c(NC)nc(C#Cc4ccc(Cl)s4)cc31)[C@H](O)[C@@H]2O [MRS7173] | 55 nM |  |  | 78.2 ± 1.8% | Ki (human A3AR (hA3AR) [2]): 1.56 ± 0.2 nM
CNC(=O)[C@@]12C[C@@H]1[C@@H](n1cnc3c(C)nc(C#Cc4ccc(Cl)s4)nc31)[C@H](O)[C@@H]2O [MRS7195] |  | 84.5 ± 6.4% | 107 ± 26% |  | 
CNC(=O)[C@@]12C[C@@H]1[C@@H](n1cnc3cnc(C#Cc4ccc(Cl)s4)nc31)[C@H](O)[C@@H]2O [MRS7220] |  | 68.4 ± 5.3% | 97.8 ± 0.1% |  | 
CCOC(=O)[C@@]12C[C@@H]1[C@@H](n1cnc3c(NC)nc(C#Cc4ccc(Cl)s4)nc31)[C@H](O)[C@@H]2O [MRS7232] | 50.1 nM |  |  | 13.6 ± 1.6% | Ki (human A3AR (hA3AR) [2]): 5.38 ± 0.03 nM
CCOC(=O)[C@@]12C[C@@H]1[C@@H](n1ccc3c(NC)nc(C#Cc4ccc(Cl)s4)nc31)[C@H](O)[C@@H]2O [MRS7299] |  |  | 1 ± 7% |  | LogEC50 (NA, not significantly active at 10 μM) [8]: > 10 µM; EC50 (human A3AR (hA3AR) [7]): > 10000 nM
CCNC(=O)[C@H]1O[C@@H](n2cnc3c(N)ncnc32)[C@H](O)[C@@H]1O [NECA] |  |  | 103% |  | 
OC[C@H]1O[C@@H](n2cnc3c(NCc4ccccc4)ncnc32)[C@H](O)[C@@H]1O [N^6-benzyl-adenosine] | 851 nM |  |  | 34.9 ± 2.3% | 
C[C@H](Cc1ccccc1)Nc1ncnc2c1ncn2[C@@H]1O[C@H](CO)[C@@H](O)[C@H]1O [R-PIA] |  | 56.6 ± 1.9% | 102 ± 6% |  | 
C[C@@H](Cc1ccccc1)Nc1ncnc2c1ncn2[C@@H]1O[C@H](CO)[C@@H](O)[C@H]1O [S-PIA] |  | 51 ± 1.4% | 97 ± 3% |  | 

More lines, main results first:

EC50 [1] | Emax [3] | Emax (human A3AR (hA3AR) [4]) | Emax [6] | Structure (SMILES) | also measured
245 nM | 73.7 ± 3.1% | 103 ± 4% |  | NCCNC(=O)Cc1ccc(NC(=O)Cc2ccc(Nc3ncnc4c3ncn4[C@@H]3O[C@H](CO)[C@@H](O)[C@H]3O)cc2)cc1 [ADAC, N^6-[4-[[[4-[[[(2-aminoethyl)amino]carbonyl]methyl]anilino]-carbonyl]methyl]phenyl]adenosine] | Ki (human A3AR (hA3AR) [2]): 13.3 ± 3 nM
 | 56.9 ± 3.7% | 97 ± 4% |  | OC[C@H]1O[C@@H](n2cnc3c(NC4CCCC4)ncnc32)[C@H](O)[C@@H]1O [CPA] | 
 | 9.8 ± 1.2% | 56 ± 4.8% |  | O[C@@H]1[C@H](O)[C@@H]2C[C@@H]2[C@H]1n1cnc2c(NC(C3CC3)C3CC3)nc(Cl)nc21 [MRS5474] | 
1200 nM |  |  | 46.8 ± 3.3% | CNC(=O)[C@@]12C[C@@H]1[C@@H](n1cnc3c(NCc4cccc(Cl)c4)nc(C#Cc4ccc(-c5ccccc5)cc4)nc31)[C@H](O)[C@@H]2O [MRS5679] | 
 | 83.5 ± 4.6% |  |  | CNC(=O)[C@@]12C[C@@H]1[C@@H](n1cnc3c(NCc4cccc(Cl)c4)nc(C#Cc4ccc(F)c(F)c4)nc31)[C@H](O)[C@@H]2O [MRS5698] | 
 |  |  | 95 ± 4% | CNC(=O)[C@@]12C[C@@H]1[C@@H](n1cnc3c(NC)nc(C#Cc4ccc(Cl)s4)nc31)[C@H](O)[C@@H]2O [MRS5980] | 
 | 74.4 ± 2.3% | 95.5 ± 2.3% |  | CCNc1cc(C#Cc2ccc(Cl)s2)nc2c1ncn2[C@H]1[C@H](O)[C@H](O)[C@]2(C(=O)NC)C[C@H]12 [MRS7144] | 
21.4 nM |  |  | 94.5 ± 4.8% | CCCNc1nc(C#Cc2ccc(Cl)s2)nc2c1ncn2[C@H]1[C@H](O)[C@H](O)[C@]2(C(=O)NC)C[C@H]12 [MRS7154] | 
589 nM |  |  | 75.8 ± 3% | OC[C@H]1O[C@@H](n2cnc3c(Nc4ccccc4)ncnc32)[C@H](O)[C@@H]1O [N^6-phenyl-adenosine] | Ki (human A3AR (hA3AR) [2]): 14.9 ± 3.1 nM

— article PMC6530469 (Biochemical pharmacology, 2018)
